Test results as given in ChEMBL document CHEMBL1157639, “Identification of inhibitors of drug-resistant Candida albicans strains from a library of bicyclic peptidomimetic compounds” (2010).

Tests used:
[1] = test system: Candida albicans; experiment: Antifungal activity against pharmacoresistant Candida albicans AIDS68 infected in Wistar rat estrogen-dependent fungal vaginitis model assessed as fungal burden at 10 ug administered intravaginally 48 hrs after fungal infection measured on day 28 after infection; format: functional, Vagina
How it was run: (§1)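 Oophorectomized female Wistar rats (80-100 g) got 0.5 mg estradiol benzoate s.c. Six days later they were inoculated intravaginally with >10⁷ YPD-grown yeast cells (28 °C, washed, hemocytometer-counted) in 0.1 mL saline. Treatment was given intravaginally at 1, 24 and 48 h post-challenge. Burden was counted by culturing 100 μL vaginal fluid on Sabouraud-chloramphenicol (50 μg/mL) agar, as CFU/mL ×1000, through day 28.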

[2] = test system: Candida albicans; experiment: Antifungal activity against Candida albicans SA40 infected in Wistar rat estrogen-dependent fungal vaginitis model assessed as fungal burden at 10 ug administered intravaginally 48 hrs after fungal infection measured on day 7 after infection; format: functional, Vagina; how it was run: as §1
[3] = test system: Candida albicans; experiment: Antifungal activity against Candida albicans SA40 infected in Wistar rat estrogen-dependent fungal vaginitis model assessed as fungal burden at 10 ug administered intravaginally 24 hrs after fungal infection measured on day 2 after infection; format: functional, Vagina; how it was run: as §1
[4] = test system: Candida albicans; experiment: Antifungal activity against pharmacoresistant Candida albicans AIDS68 infected in Wistar rat estrogen-dependent fungal vaginitis model assessed as fungal burden at 10 ug administered intravaginally 48 hrs after fungal infection measured on day 14 after infection; format: functional, Vagina; how it was run: as §1
[5] = test system: Candida albicans; experiment: Antifungal activity against pharmacoresistant Candida albicans AIDS68 infected in Wistar rat estrogen-dependent fungal vaginitis model assessed as fungal burden at 10 ug administered intravaginally 48 hrs after fungal infection measured on day 21 after infection; format: functional, Vagina; how it was run: as §1
[6] = test system: Candida albicans; experiment: Antifungal activity against Candida albicans SA40 infected in Wistar rat estrogen-dependent fungal vaginitis model assessed as fungal burden at 10 ug administered intravaginally 1 hr after fungal infection measured on day 1 after infection; format: functional, Vagina; how it was run: as §1
[7] = test system: Candida albicans; experiment: Antifungal activity against Candida albicans SA40 infected in Wistar rat estrogen-dependent fungal vaginitis model assessed as fungal burden at 10 ug administered intravaginally 48 hrs after fungal infection measured on day 21 after infection; format: functional, Vagina; how it was run: as §1
[8] = test system: Candida albicans; experiment: Antifungal activity against Candida albicans SA40 infected in Wistar rat estrogen-dependent fungal vaginitis model assessed as fungal burden at 10 ug administered intravaginally 48 hrs after fungal infection measured on day 28 after infection; format: functional, Vagina; how it was run: as §1
[9] = test system: Candida albicans; experiment: Antifungal activity against pharmacoresistant Candida albicans AIDS68 infected in Wistar rat estrogen-dependent fungal vaginitis model assessed as fungal burden at 10 ug administered intravaginally 48 hrs after fungal infection measured on day 5 after infection; format: functional, Vagina; how it was run: as §1
[10] = test system: Candida albicans; experiment: Antifungal activity against pharmacoresistant Candida albicans AIDS68 infected in Wistar rat estrogen-dependent fungal vaginitis model assessed as fungal burden at 10 ug administered intravaginally 48 hrs after fungal infection measured on day 7 after infection; format: functional, Vagina; how it was run: as §1
[11] = test system: Candida albicans; experiment: Antifungal activity against Candida albicans SA40 infected in Wistar rat estrogen-dependent fungal vaginitis model assessed as fungal burden at 10 ug administered intravaginally 48 hrs after fungal infection measured on day 5 after infection; format: functional, Vagina; how it was run: as §1
[12] = test system: Candida albicans; experiment: Antifungal activity against pharmacoresistant Candida albicans AIDS68 infected in Wistar rat estrogen-dependent fungal vaginitis model assessed as fungal burden at 10 ug administered intravaginally 1 hr after fungal infection measured within 1 day of infection; format: functional, Vagina; how it was run: as §1
[13] = test system: Candida albicans; experiment: Antifungal activity against pharmacoresistant Candida albicans AIDS68 infected in Wistar rat estrogen-dependent fungal vaginitis model assessed as fungal burden at 10 ug administered intravaginally 1 hr after fungal infection measured on day 1 after infection; format: functional, Vagina; how it was run: as §1
[14] = test system: Candida albicans; experiment: Antifungal activity against Candida albicans SA40 infected in Wistar rat estrogen-dependent fungal vaginitis model assessed as fungal burden at 10 ug administered intravaginally 48 hrs after fungal infection measured on day 14 after infection; format: functional, Vagina; how it was run: as §1
[15] = test system: Candida albicans; experiment: Antifungal activity against pharmacoresistant Candida albicans AIDS68 infected in Wistar rat estrogen-dependent fungal vaginitis model assessed as fungal burden at 10 ug administered intravaginally 24 hrs after fungal infection measured on day 2 after infection; format: functional, Vagina; how it was run: as §1
[16] = test system: Candida albicans; experiment: Antifungal activity against Candida albicans SA40 infected in Wistar rat estrogen-dependent fungal vaginitis model assessed as fungal burden at 10 ug administered intravaginally 1 hr after fungal infection measured within 1 day of infection; format: functional, Vagina; how it was run: as §1
[17] = target: Secreted aspartic protease 2 (Candida albicans) (UniProt P0CS83); experiment: Inhibition of Candida albicans SAP2 at 10 uM by spectrophotometry
How it was run: (§2)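 Sample was mixed with 1% (w/v) BSA substrate in 50 mM sodium citrate, pH 3.2, plus SAP2 protease (1 μg/mL stock solution) and incubated 30 min at 37 °C. The reaction was stopped with 10% TCA, kept 30 min on ice, and centrifuged; supernatant A280 was read. Percent inhibition was taken from ΔOD, with control proteinase minus proteinase plus pepstatin A set as 100%.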

[18] = target: Secreted aspartic protease 2 (Candida albicans) (UniProt P0CS83); experiment: Inhibition of Candida albicans SAP2 at 10 uM by spectrophotometry relative to pepstatin A; how it was run: as §2
[19] = target: Secreted aspartic protease 2 (Candida albicans) (UniProt P0CS83); experiment: Inhibition of Candida albicans SAP2 at 20 uM by spectrophotometry relative to pepstatin A; how it was run: as §2

Sequence of Secreted aspartic protease 2 (Candida albicans) (P0CS83 57-398 limits assumed): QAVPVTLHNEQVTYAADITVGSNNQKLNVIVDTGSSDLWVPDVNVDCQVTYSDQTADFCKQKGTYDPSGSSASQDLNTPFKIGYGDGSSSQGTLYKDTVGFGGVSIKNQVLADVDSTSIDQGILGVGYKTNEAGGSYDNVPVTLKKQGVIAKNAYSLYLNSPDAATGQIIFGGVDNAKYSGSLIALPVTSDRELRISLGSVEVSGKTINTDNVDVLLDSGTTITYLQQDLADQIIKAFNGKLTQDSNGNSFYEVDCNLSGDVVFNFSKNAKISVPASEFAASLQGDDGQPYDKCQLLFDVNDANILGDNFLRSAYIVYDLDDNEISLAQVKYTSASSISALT

| SMILES | Activity [1] [×10³ CFU/ml] | Activity [2] [×10³ CFU/ml] | Activity [3] [×10³ CFU/ml] | Activity [4] [×10³ CFU/ml] | Activity [5] [×10³ CFU/ml] | Activity [6] [×10³ CFU/ml] | Activity [7] [×10³ CFU/ml] | Activity [8] [×10³ CFU/ml] | Activity [9] [×10³ CFU/ml] | Activity [10] [×10³ CFU/ml] | Activity [11] [×10³ CFU/ml] | Activity [12] [×10³ CFU/ml] | Activity [13] [×10³ CFU/ml] | Activity [14] [×10³ CFU/ml] | Activity [15] [×10³ CFU/ml] | Activity [16] [×10³ CFU/ml] | inhibition [17] [%] | inhibition [18] [%] | inhibition [19] [%] |
| --- | --- | --- | --- | --- | --- | --- | --- | --- | --- | --- | --- | --- | --- | --- | --- | --- | --- | --- | --- |
| OC(Cn1cncn1)(Cn1cncn1)c1ccc(F)cc1F [FLUCONAZOLE] | 0 | 11.7 | 49.7 | 18.7 | 11.7 | 53.5 | 1.25 | 0 | 61 | 44 | 25.7 | >100 | 100 | 5 | 93 | 100 | – | – | – |
| CC(C)CC(=O)N[C@H](C(=O)N[C@H](C(=O)N[C@@H](CC(C)C)[C@@H](O)CC(=O)N[C@@H](C)C(=O)N[C@@H](CC(C)C)[C@@H](O)CC(=O)O)C(C)C)C(C)C [PEPSTATIN] | – | 28 | 51 | 19.8 | 3.8 | 56.8 | 5 | 0 | 37.2 | 30 | 32.4 | – | 58.4 | 9.4 | 52 | >100 | – | – | – |
| O=C([C@@H]1O[C@H]2CN(Cc3ccccc3)C(=O)[C@@H]1O2)N1CCN(CCO)CC1 | – | – | – | – | – | – | – | – | – | – | – | – | – | – | – | – | 31 | 92 | 58 |
